Assay [1] relates to DLD-1. The assay is described as follows: Anti-proliferative activity against human DLD1 cells assessed as inhibition of colony formation at 100 nM measured after 18 days under normal serum condition by trypan blue staining based light microscopic analysis. The format is functional, cell-based. In short, it runs like this:
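DLD-1 colony-forming assay under normal serum: 1000 cells/well, with 1.0 µM or 100 nM compound, or a 1% DMSO (v/v) vehicle control. Colonies were counted, n = 3.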

Assay [2] has as its target Poly [ADP-ribose] polymerase 1 (Homo sapiens, UniProt P09874). The assay is described as follows: Inhibition of PARP1 (unknown origin).

Each structure is given as a SMILES string. The source made the active and inactive calls. The calls are words filed in the database; no cut-off is given here.

Chain of Poly [ADP-ribose] polymerase 1 (P09874 whole entry): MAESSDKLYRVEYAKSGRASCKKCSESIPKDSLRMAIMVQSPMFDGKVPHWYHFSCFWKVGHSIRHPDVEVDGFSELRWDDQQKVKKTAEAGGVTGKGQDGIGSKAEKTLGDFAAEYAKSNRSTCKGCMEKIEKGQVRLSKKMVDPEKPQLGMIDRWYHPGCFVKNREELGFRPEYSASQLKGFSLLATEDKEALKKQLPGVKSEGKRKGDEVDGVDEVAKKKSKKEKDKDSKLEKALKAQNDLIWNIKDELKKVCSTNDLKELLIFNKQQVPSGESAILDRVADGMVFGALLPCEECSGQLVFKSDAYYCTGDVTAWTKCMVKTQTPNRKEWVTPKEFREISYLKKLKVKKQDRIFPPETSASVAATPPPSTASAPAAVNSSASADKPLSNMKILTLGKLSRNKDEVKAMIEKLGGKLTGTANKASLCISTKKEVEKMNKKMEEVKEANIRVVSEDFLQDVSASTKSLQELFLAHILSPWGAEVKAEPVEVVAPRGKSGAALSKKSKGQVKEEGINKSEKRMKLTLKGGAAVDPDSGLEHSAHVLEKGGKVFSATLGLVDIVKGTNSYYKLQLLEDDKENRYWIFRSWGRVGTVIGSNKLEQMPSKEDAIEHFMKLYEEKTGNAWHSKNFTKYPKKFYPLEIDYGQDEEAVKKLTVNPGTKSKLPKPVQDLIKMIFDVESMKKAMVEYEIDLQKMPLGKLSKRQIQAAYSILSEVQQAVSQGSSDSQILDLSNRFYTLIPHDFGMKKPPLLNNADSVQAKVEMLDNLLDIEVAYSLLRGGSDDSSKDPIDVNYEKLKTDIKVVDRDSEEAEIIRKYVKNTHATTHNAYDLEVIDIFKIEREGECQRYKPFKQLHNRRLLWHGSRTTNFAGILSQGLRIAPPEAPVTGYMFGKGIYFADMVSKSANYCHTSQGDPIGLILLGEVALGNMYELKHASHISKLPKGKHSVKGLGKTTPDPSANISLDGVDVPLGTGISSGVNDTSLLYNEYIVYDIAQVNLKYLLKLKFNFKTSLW

Usually IC50 stands for the concentration needed to halve the response being measured. A higher IC50 goes with lower potency. With `Cc1cccc2c(=O)[nH]c(CCC(=O)Nc3ccc(C(=O)Nc4cccc5cccnc45)cc3)nc12`, the inhibition entry in assay [1] was “Active”. For the same molecule, the midpoint of inhibition in assay [2], the IC50, lay at 6.5 µM.
As to `O=C(CCc1nc2ccccc2c(=O)[nH]1)Nc1ccc(C(=O)Nc2cccc3cccnc23)cc1`, in assay [1], the inhibition entry is “Active”.
